# Assay outcomes deposited in PubChem by several laboratories.
# A3G deaminase = APOBEC3G DNA deaminase inhibitors, primary screen, biochemical, fluorescence, single-stranded DNA substrate, uHTS. AID 493012, 2011. DNA dC->dU-editing enzyme APOBEC-3G (Homo sapiens), Q9HC16. recombinant A3G, ssDNA deamination FAM/TAMRA fluorescence. 330,000 tested, 0.28% active. inhibition, % at 20 µM;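 active = inhibition of at least 40% at 20 µM, with no more than 30% in the related APOBEC3A deaminase screen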;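 also: plate controls were DMSO wells with A3G for no effect and wells lacking A3G enzyme for full effect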
# Target sequence (Q9HC16 whole entry, looked up): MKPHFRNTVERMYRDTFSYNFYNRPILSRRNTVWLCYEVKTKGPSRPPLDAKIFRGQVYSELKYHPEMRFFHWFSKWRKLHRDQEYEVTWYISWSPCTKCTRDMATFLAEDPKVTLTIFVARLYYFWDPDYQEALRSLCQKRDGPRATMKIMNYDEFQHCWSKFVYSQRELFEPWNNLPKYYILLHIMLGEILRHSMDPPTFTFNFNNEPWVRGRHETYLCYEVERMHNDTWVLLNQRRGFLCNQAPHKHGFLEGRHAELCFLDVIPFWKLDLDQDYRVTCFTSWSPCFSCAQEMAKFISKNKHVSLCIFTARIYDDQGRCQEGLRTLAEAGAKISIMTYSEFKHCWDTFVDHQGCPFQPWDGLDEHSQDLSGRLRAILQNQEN
# Arr AP2 block = inhibitors of beta-arrestin/AP2 binding, primary screen, biochemical, GPCR trafficking, flow cytometry. beta-arrestin 1 C-terminal peptide binding to AP2 beta2-adaptin appendage (human). FITC-arrestin peptide / GST-AP2 beads; AP2 beta2 appendage carries R879A mutation. inhibition, % at 10 µM. 340,000 tested, 0.31% active. AID 504490, 2011;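 active = inhibition above a set limit, near 3 SD of compounds lacking own fluorescence, cut at about 54% in these data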;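 also: plate controls were DMSO wells for no effect and 5 µM unlabelled arrestin peptide for full effect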
#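 System: GST-AP2 R879A glutathione beads | Also added: FITC-arrestin peptide, 50 nM | Times: 12 min plus 1 h, RT | Signal: Bead flow cytometry, FITC channel | Buffer or medium: PBS with 0.05% Tween 20 and 0.1% BSA | Read-out basis: Percent drop in bead-associated FITC signal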
# UCH37 inh = inhibitors of human UCH37 deubiquitinase, primary screen, biochemical, Ub-AMC cleavage, fluorescence. purified proteasome/UCH37. AID 588478, 2011. 330,000 tested, 0.33% active. inhibition, % (no concentration beside the values);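 active = mean inhibition over replicate wells above about 20%, limit read from the data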;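 also: 0% = compound-free wells with enzyme and 100% = wells lacking proteasome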
#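 Assay system: Proteasome-bound UCH37. Buffer or medium: pH 7.4 Tris-HCl (50 mM) with ovalbumin, ATP-MgCl2, DTT. Incubation: 30 min preincubation with enzyme, 25 min cleavage at room temperature. Measured by: fluorescence, ex 355 nm, em 460 nm. Read-out basis: percent inhibition. Control set: wells without proteasome as full block, compound-free enzyme plus substrate as uninhibited.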
# A3A deaminase = APOBEC3A ssDNA deaminase inhibitors, primary screen, selectivity assay for APOBEC3G inhibitor project, biochemical, FAM/TAMRA oligo cleavage fluorescence. recombinant A3A, FAM/TAMRA ssDNA deamination fluorescence. inhibition, % at 20 µM. 330,000 tested, 0.41% active;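 active = at least 40% inhibition at 20 µM here, with at most 30% in a related deaminase screen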;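 also: plate controls were A3A with DMSO for no effect and wells lacking A3A enzyme for full effect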
# Target sequence (P31941 whole entry, looked up): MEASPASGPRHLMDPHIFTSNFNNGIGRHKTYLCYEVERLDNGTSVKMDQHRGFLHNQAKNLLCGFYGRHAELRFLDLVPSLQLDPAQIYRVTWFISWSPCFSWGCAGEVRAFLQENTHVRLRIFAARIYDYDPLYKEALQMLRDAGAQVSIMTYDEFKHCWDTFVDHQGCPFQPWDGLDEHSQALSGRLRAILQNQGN
# AHR act = AHR activators, primary screen, cell-based, luminescence, luciferase reporter, human; activation, % at 5 µM; AHR-responsive luciferase reporter cells; 320,000 tested, 2.5% active; AID 2796, 2010; in the data active = activation above about 47%;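 also: 0% = vehicle wells and 100% = reference agonist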
# PolyA inh = polyadenylation inhibitors in yeast reporter cells, primary screen, luminescence, S. cerevisiae; S. cerevisiae SKY197-pL101 polyadenylation reporter, beta-gal luminescence; efflux-impaired pdr1/pdr3 knockout yeast; score 100 = 6 SD above DMSO; activity score, % at 12 µM; 300,000 tested, 0.02% active; AID 1875, 2009;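 active = lowest replicate activity score at least 50, where 100 means six control SD above control mean; inconclusive = lowest score under 50 but half or more replicates reach 50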;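 also: yeast exposed to compound for 9 h at 30 °C; higher score means more reporter readthrough which indicates perturbed polyadenylation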
# Starred values were filed as active, the others as inactive; u = inconclusive; x = no result given. Shown are actives, neighbours in structure and some others; about 3.4% of the full set was active somewhere.
SMILES,A3G deaminase,Arr AP2 block,UCH37 inh,A3A deaminase,AHR act,PolyA inh
CCN1CCN(C=Nc2nc3c(s2)CCCC3)CC1,x,x,5,x,x,x
O=C(Cc1nnc(NC(=O)c2ccccc2)s1)N/N=C/c1cccc(O)c1,2,0,x,-1,9,-6
O=C(CSc1ccc(-c2ccc(Cl)cc2)nn1)N1CCCc2ccccc21,-7,-2,1,-1,5,-2
CC(=NNc1ccc(F)cc1)c1ccc(Cl)s1,x,x,-3,x,x,x
COc1cccc2cc3c(=O)n(-c4ccccc4)nc-3oc12,1,4,0,5,49*,-9
Cc1ccc2sc(NNC(=O)c3cc(-c4cccs4)nc4ccccc34)nc2c1C,x,x,x,x,24,26
COc1ccc(CC(C)=NNC(=S)Nc2ccc(C)c(C)c2)cc1,x,x,5,x,x,x
COc1cccc(C=NNC(=O)c2ccc(=O)n(C)c2)c1OC,x,x,-1,x,x,x
CCc1ccc(C(=O)NN=Cc2cccc3ccccc23)nc1,x,x,0,x,x,x
O=S(=O)(c1ccccc1)N(CC(O)Cn1c2ccccc2c2ccccc21)c1ccccc1 (stereo not drawn),0,-3,0,-1,64*,-16
Cc1ccc(NCC(=O)N/N=C/c2ccc(OC(=O)c3ccco3)cc2)cc1,-6,7,x,1,59*,7
Cc1ccc(NC(=O)Cn2c(O)c(N=NC(N)=S)c3ccccc32)cc1,-5,35,6,-3,11,-14
COc1cccc(C(C)=NNc2ccc(S(=O)(=O)N3CCCCC3)cn2)c1,x,x,1,x,x,x
C/C(=N\NC(=O)c1ccccc1O)c1ccc(NC(=O)Cc2ccccc2)cc1,-10,33,x,-4,52*,4
COc1cc([N+](=O)[O-])c2ncsc2c1,-3,0,5,-4,2,3
ON=C(c1ccc(Cl)cc1)c1cc2ccccc2o1,x,x,5,x,x,x
CC(=O)Nc1c(-c2ccc3ccccc3c2)nc2ccccn12,-10,8,-68,-3,51*,-11
O=Cc1nccc2ccccc12,x,11,x,x,x,x
O=c1c2cc(Br)ccc2nc(-c2ccc(Cl)cc2)n1O,x,39,4,x,50*,-9
CC(C)OCCCNC(=O)C(=O)NN=Cc1ccc(OCc2ccccc2)cc1,x,x,10,x,x,x
CCOc1ccc(Oc2c(C=NNC(=O)COc3ccccc3OC)c(C)nn2-c2ccccc2)cc1,x,x,5,x,x,x
S=c1[nH]nc(-c2cc(-c3ccccc3)n[nH]2)n1N=C/C=C/c1ccco1,x,x,7,x,x,x
CCN(CC)CCn1c2ccccc2c2nc3ccccc3nc21,3,9,6,7,64*,8
CC(=NNC(=O)c1cccc(S(=O)(=O)N2CCCC2)c1)c1ccc(C)cc1,x,x,3,x,x,x
CCN1C(=O)N[C@@H](CCc2ccccc2)[C@H](C(C)=O)[C@H]1C,-10,-4,3,-4,0,-15
SMILES,A3G deaminase,Arr AP2 block,UCH37 inh,A3A deaminase,AHR act,PolyA inh
Oc1ccc(C(=S)N2CCN(Cc3ccccc3)CC2)cc1,39,-7,4,5,3,17
CCc1ccc2c(c1)C(c1cccs1)=NNC(c1cccnc1)=N2,-4,5,4,-3,20,-2
Cc1noc(N)c1C(=O)Nc1ccc(F)c(Cl)c1,-6,5,3,0,41,13
Cc1ccc(O)c(-c2cc(-c3cccc(F)c3)n[nH]2)c1,-1,2,1,0,56*,1
COc1ccc(N2C(=O)[C@@H]3[C@H](C2=O)[C@H]2c4ccccc4C=CN2[C@@H]3C(=O)Nc2ccccc2)cc1,-7,19,30*,-3,56*,x
CCn1cc(Br)c(C(=O)Nc2ccc(Cl)c(Cl)c2)n1,-9,-10,5,-6,77*,-6
Cc1cc(/C=C2/NC(=O)N(Cc3ccccc3F)C2=O)c(C)n1C(C)C,-2,5,5,-1,114*,-15
CCc1ccc(S(=O)(=O)/N=C2\C=C(Nc3ccc(O)cc3)C(=O)c3ccccc32)cc1,5,28,x,4,16,-20
S=C(Nc1ccc(Oc2ccccc2)cc1)NC1CCCCCC1,x,26,-3,x,1,13
CCOc1ccc(-c2c(C(=O)NN=C(C)c3cccnc3)nnn2-c2nonc2N)cc1,x,x,2,x,x,x
CN1CCN(CC(=O)Nc2nnc(-c3cccs3)s2)CC1,-2,12,-3,1,111*,-12
COc1ccc(C=NNC(=O)C2(O)c3ccccc3-c3ccccc32)cc1,x,x,3,x,x,x
O=C(CC(=O)NN=Cc1ccc(F)cc1)NN=Cc1ccc(F)cc1,x,x,4,x,x,x
CCOc1ccc2nc(NC(=O)CCn3cccc3)sc2c1,1,3,-2,-2,59*,-3
CN1/C(=C\C(=O)c2cccs2)Sc2ccccc21,3,5,-18,-2,77*,-14
O=C(N/N=C/c1cccnc1)c1cc(-c2cccs2)nc2ccccc12,-2,6,x,6,76*,-4
Cc1[nH]c2ccccc2c1C(=O)CN1CCC(C)CC1,4,8,2,5,56*,7
CC1=NN(C(=O)CSCc2ccccc2)C(O)(c2ccc(F)cc2)C1 (stereo not drawn),-7,11,22*,-1,2,-1
O=C(NN=Cc1cc(Br)c(O)c(Br)c1O)c1cccnc1,x,x,5,x,x,x
Cn1cc(/C=N/NC(=O)c2cccc([N+](=O)[O-])c2)c2ccccc21,0,-13,x,1,69*,7
Cc1cc(/C=C(\C#N)C(=O)NC2CCCCCC2)c(C)[nH]1,x,1,x,x,7,-8
Cc1nc(N)sc1-c1csc(Nc2cccc(O)c2)n1,-5,45,4,-6,71*,-8
O=C(COc1cccc2cccnc12)NN=Cc1ccc(O)cc1,x,x,2,x,x,x
CCn1nc(NC(=O)c2cccs2)c2cc3ccccc3nc21,-6,12,-17,-4,48*,-29
